The text below walks through data of ChEMBL document CHEMBL4842320, “Cryptic Biosynthesis of the Berkeleypenostatins from Coculture of Extremophilic Penicillium sp” (J Nat Prod, 2021).

In brackets after ≈: the same amount, converted by molar mass. Activity calls are given as the source filed them. The rule behind the calls is not given here.

For experiment [1], the system named is Panel NCI-60 (60 carcinoma cell lines). Briefly: Anticancer activity against human Panel NCI-60 (60 carcinoma cell lines) assessed as total growth inhibition at 1 to 10 uM measured after 48 hrs by SRB assay. The conditions noted are these: dose 1-10 µM. In kind it is functional, cell-based. In a few lines: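 NCI Developmental Therapeutics Program 60-human-tumour-cell-line five-dose screen, with total growth inhibition (TGI) as the end-point.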

In experiment [2] the test system is HPAF-II. Briefly: Cytotoxicity against human HPAF-II cells assessed as reduction in cell viability at upto 50 uM by MTT assay. In kind it is functional, cell-based. The conditions noted are these: dose microM <=50. The method in brief:
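Vybrant MTT proliferation assay on HPAF-II cells harvested with 0.25% trypsin/0.53 mM EDTA, with viability checked after harvest. Compounds were tested up to 50 μM.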
For orientation: Tetrazolium dyes change colour on reduction, which living cells bring about.

Experiment [3] relates to HPAF-II. Kind of experiment: Antiinvasive activity against human HPAF-II cells assessed as reduction in cell invasion at 1.25 uM measured upto 24 hrs by CMFDA dye staining based fluorescence assay. In kind it is functional. The following applies: time hrs <=24. In a few lines:
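Matrigel-coated invasion inserts with 8 μm pores. HPAF-II cells were harvested, resuspended in serum-free DMEM and labelled with CellTracker CMFDA. Compound was diluted in serum-free DMEM to a final 1.25 μM. Run in triplicate, with untreated cells as control and NNGH as positive control.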

The test system of experiment [4] is HPAF-II. Kind of experiment: Inhibition of cell migration in human HPAF-II cells at 1.25 uM measured upto 24 hrs by CMFDA dye staining based fluorescence assay. In kind it is functional. The conditions noted are these: time hrs <=24. The method in brief:
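Fluoroblok 96-well insert migration kinetics. HPAF-II cells were harvested at ~80% confluency, resuspended at 5 ×10^5 cells/mL in serum-free DMEM and stained with CellTracker CMFDA. Compound was present at a final 1.25 μM over 24 h. Run in triplicate, with untreated cells as control and NNGH as positive control.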

The test system of experiment [5] is Staphylococcus aureus. Briefly: Antibacterial activity against wild-type Staphylococcus aureus assessed as minimum inhibitory concentration by alamar blue dye based broth microdilution method. In kind it is functional.
Experiment [6] relates to Staphylococcus aureus. Kind of experiment: Antibacterial activity against multidrug resistant strains of Staphylococcus aureus assessed as minimum inhibitory concentration by alamar blue dye based broth microdilution method. In kind it is functional. (In general: Resazurin is reduced to fluorescent resorufin, in cell work by metabolically active cells.)
In another experiment the test system is Bacillus anthracis. Briefly: Antibacterial activity against Bacillus anthracis assessed as minimum inhibitory concentration by alamar blue dye based broth microdilution method. In kind it is functional.
The next experiment has as its target Stromelysin-1 (Homo sapiens, UniProt P08254). Briefly: Inhibition of MMP-3 (unknown origin). In a few lines: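 MMP-3 inhibition measured with a commercial MMP-3 drug discovery kit.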

Sequence of Stromelysin-1 (P08254 whole entry): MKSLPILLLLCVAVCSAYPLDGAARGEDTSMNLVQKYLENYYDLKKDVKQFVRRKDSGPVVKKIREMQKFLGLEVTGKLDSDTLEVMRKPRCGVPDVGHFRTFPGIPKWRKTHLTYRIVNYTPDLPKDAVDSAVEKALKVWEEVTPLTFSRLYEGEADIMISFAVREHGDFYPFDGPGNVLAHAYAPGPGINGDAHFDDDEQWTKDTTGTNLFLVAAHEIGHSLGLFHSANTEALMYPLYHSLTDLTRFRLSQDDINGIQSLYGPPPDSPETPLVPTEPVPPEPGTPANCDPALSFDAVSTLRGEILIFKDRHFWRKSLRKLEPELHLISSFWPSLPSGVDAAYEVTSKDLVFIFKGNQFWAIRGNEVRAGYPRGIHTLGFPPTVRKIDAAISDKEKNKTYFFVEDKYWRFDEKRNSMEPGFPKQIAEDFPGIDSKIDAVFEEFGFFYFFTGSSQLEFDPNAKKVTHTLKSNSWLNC

For orientation: inhibition means how much of the control response was suppressed. For `CCCCCCC/C=C/[C@@H]1O[C@]23C(=O)C[C@@]4(C[C@H](O[C@@H]5O[C@H](CO)[C@@H](O)[C@H](O)[C@H]5O)C[C@H]4[C@@H]2C=C1C)OC3=O`, the result (in experiment [1]; in the experiment with HPAF-II [2]; in the experiment with HPAF-II [3]) was inactive. The compound also showed an inhibition at 1.25 µM in the experiment with HPAF-II [4] of 30%.

As usually defined, the MIC is the lowest concentration that inhibits growth of the organism. In the case of `CCCCCCC/C=C/[C@@H]1O[C@@]2(O)C(=O)C=C3C[C@@H](O[C@@H]4O[C@H](CO)[C@@H](O)[C@H](O)[C@H]4O)C[C@H]3[C@@H]2C=C1C`, the MIC with Staphylococcus aureus [5], in the experiment on Staphylococcus aureus [6] and in the experiment on Bacillus anthracis was 17 µg/mL (≈ 32.5 µM) each time.

As a reminder, the IC50 is the concentration that inhibits the measured activity by half. As for `CCCCCCC/C=C/[C@@H]1O[C@@]2(O)C(=O)C=C3C[C@H](O[C@@H]4O[C@H](CO)[C@@H](O)[C@H](O)[C@H]4O)C[C@H]3[C@@H]2C=C1C`, the MIC with Staphylococcus aureus [5], in the experiment on Staphylococcus aureus [6] and in the experiment on Bacillus anthracis was 4 µg/mL (≈ 7.65 µM) each time. This compound had an IC50 against Stromelysin-1 of 50 µM. Also, in experiment [1], the outcome was Active. The outcome in the experiment with HPAF-II [2] and with HPAF-II [3] was inactive. This compound also returned an inhibition at 1.25 µM with HPAF-II [4] of 30%.

Consider `O=C(O)c1cn(C2CC2)c2cc(N3CCNCC3)c(F)cc2c1=O` [CIPROFLOXACIN], for which the MIC in the experiment on Bacillus anthracis was determined as 0.064 µg/mL (≈ 0.193 µM).
